The text below walks through data of ChEMBL document CHEMBL3763095, “Naphtho[1',2':4,5]imidazo[1,2-a]pyridine-5,6-diones: Synthesis, enzymatic reduction and cytotoxic activity” (Bioorg Med Chem Lett, 2016).

The test system of assay [1] is Escherichia coli. Briefly: Antibacterial activity against Escherichia coli ATCC 25922 after 16 hrs by two-fold microdillution method. Type of assay: functional, organism-based.
Assay [2] addresses NAD(P)H dehydrogenase [quinone] 1 (Homo sapiens) (UniProt P15559). The experiment in a line: Activity of NQO1 (unknown origin) assessed as O2 uptake at 5 to 15 uM by polarographic analysis in the presence of catalase and 150 to 200 uM NADPH.
The target is the same in assay [3]. Briefly: Activity of NQO1 (unknown origin) assessed as reduction of cytochrome c at 5 to 15 uM in the presence of superoxide dismutase and 150 to 200 uM of NADPH. The method, boiled down: (§1)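 NQO1-catalysed quinone reduction coupled to cytochrome c (50 µM) as the terminal single-electron acceptor.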
Assay [4] shares this target. Briefly: Activity of NQO1 (unknown origin) assessed as reduction of cytochrome c at 5 to 15 uM by spectrophotometric analysis relative to NADPH oxidation rate. Also on record: scale not given: the % may be the effect or the level left. The method, boiled down:
as §1

The test system of assay [5] is Salmonella enterica. The experiment in a line: Antibacterial activity against Salmonella enterica SL 5676 after 16 hrs by two-fold microdillution method. Type of assay: functional, organism-based.
Assay [6] has as its target NAD(P)H dehydrogenase [quinone] 1 (Homo sapiens) (UniProt P15559). The experiment in a line: Substrate inhibition of NQO1 (unknown origin) by spectrophotometric analysis in the presence of 12.5 to 200 uM NADPH.

Calls of active or inactive are those of the source. No cut-off for these calls is given here.

Sequence of NAD(P)H dehydrogenase [quinone] 1 (Homo sapiens) (P15559 whole entry): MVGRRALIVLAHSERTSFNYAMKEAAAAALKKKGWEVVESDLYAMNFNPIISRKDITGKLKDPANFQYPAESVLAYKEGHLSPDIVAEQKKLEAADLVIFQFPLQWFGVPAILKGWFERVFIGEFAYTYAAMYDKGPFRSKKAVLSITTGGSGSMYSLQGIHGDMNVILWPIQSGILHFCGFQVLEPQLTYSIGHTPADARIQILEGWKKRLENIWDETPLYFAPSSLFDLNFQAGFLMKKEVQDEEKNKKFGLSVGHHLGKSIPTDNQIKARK

With `O=C1C(=O)c2c(nc3ccc4ccccc4n23)-c2ccccc21`, the result in assay [1], in assay [2], in assay [3] and in assay [5] was inactive. Further, the Activity in assay [4] amounted to 180%.

For `O=C1C(=O)c2c(nc3ccccn23)-c2ccc([N+](=O)[O-])cc21`, the result in assay [1], in assay [2], in assay [3] and in assay [5] was inactive. In assay [4], the Activity came to 180%.

On to `O=C1C(=O)c2c(nc3ccccn23)-c2ccccc21`, for which the result in assay [1], in assay [2], in assay [3] and in assay [5] was inactive. The inhibition result in assay [6] was “Active”. For the same compound, the Activity in assay [4] stood at 180%.

For the compound `O=C1C(=O)c2c(nc3ccc(C(F)(F)F)cn23)-c2ccccc21`, the outcome in assay [1], in assay [2], in assay [3] and in assay [5] was inactive. The Activity in assay [4] was found to be 180%.

On to `Cc1ccn2c3c(nc2c1)-c1ccccc1C(=O)C3=O`, for which the outcome in assay [1], in assay [2], in assay [3] and in assay [5] was inactive. Further, in assay [4], the Activity was determined as 180%.

Turning to `O=C1C(=O)c2c(nc3ccc([N+](=O)[O-])cn23)-c2ccccc21`, the outcome in assay [1], in assay [2], in assay [3] and in assay [5] was inactive. The Activity in assay [4] is 180%.

In the case of `O=C1C(=O)c2c(nc3ccc(F)cn23)-c2ccccc21`, the result in assay [1], in assay [2], in assay [3] and in assay [5] was inactive. For the same compound, the Activity in assay [4] came out at 180%.

Take `O=C1C(=O)c2c(nc3ccc(Cl)cn23)-c2ccccc21`: the outcome in assay [1], in assay [2], in assay [3] and in assay [5] was inactive. The Activity in assay [4] came out at 180%.

On to `O=C1C(=O)c2c(nc3ccc(Br)cn23)-c2ccccc21`, for which the result in assay [1], in assay [2], in assay [3] and in assay [5] was inactive. Moreover, in assay [4], the Activity was 180%.

For the compound `Cc1cccn2c3c(nc12)-c1ccccc1C(=O)C3=O`, the outcome in assay [1], in assay [2], in assay [3] and in assay [5] was inactive. Also, in assay [4], the Activity amounted to 180%.

Turning to `O=C1C(=O)c2c(nc3ncccn23)-c2ccccc21`, the outcome in assay [1], in assay [2], in assay [3] and in assay [5] was inactive. In addition, in assay [4], the Activity was 180%.

As to `Cc1ccc2nc3c(n2c1)C(=O)C(=O)c1ccccc1-3`, the result in assay [1], in assay [2], in assay [3] and in assay [5] was inactive. Further, in assay [4], the Activity came out at 180%.

Turning to `COc1ccc2nc3c(n2c1)C(=O)C(=O)c1ccccc1-3`, the result in assay [1], in assay [2], in assay [3] and in assay [5] was inactive. In addition, the inhibition entry in assay [6] is “Active”. Further, the Activity in assay [4] amounted to 180%.
